{
  "source": "ChEMBL document CHEMBL4257575",
  "about": "“Discovery of Novel Flavonoid Dimers To Reverse Multidrug Resistance Protein 1 (MRP1, ABCC1) Mediated Drug Resistance in Cancers Using a High Throughput Platform with \"Click Chemistry\"” (J Med Chem, 2018)",
  "data": [
    {"target": "Multidrug resistance-associated protein 1 (Homo sapiens, UniProt P33527)", "sequence (P33527 whole entry)": "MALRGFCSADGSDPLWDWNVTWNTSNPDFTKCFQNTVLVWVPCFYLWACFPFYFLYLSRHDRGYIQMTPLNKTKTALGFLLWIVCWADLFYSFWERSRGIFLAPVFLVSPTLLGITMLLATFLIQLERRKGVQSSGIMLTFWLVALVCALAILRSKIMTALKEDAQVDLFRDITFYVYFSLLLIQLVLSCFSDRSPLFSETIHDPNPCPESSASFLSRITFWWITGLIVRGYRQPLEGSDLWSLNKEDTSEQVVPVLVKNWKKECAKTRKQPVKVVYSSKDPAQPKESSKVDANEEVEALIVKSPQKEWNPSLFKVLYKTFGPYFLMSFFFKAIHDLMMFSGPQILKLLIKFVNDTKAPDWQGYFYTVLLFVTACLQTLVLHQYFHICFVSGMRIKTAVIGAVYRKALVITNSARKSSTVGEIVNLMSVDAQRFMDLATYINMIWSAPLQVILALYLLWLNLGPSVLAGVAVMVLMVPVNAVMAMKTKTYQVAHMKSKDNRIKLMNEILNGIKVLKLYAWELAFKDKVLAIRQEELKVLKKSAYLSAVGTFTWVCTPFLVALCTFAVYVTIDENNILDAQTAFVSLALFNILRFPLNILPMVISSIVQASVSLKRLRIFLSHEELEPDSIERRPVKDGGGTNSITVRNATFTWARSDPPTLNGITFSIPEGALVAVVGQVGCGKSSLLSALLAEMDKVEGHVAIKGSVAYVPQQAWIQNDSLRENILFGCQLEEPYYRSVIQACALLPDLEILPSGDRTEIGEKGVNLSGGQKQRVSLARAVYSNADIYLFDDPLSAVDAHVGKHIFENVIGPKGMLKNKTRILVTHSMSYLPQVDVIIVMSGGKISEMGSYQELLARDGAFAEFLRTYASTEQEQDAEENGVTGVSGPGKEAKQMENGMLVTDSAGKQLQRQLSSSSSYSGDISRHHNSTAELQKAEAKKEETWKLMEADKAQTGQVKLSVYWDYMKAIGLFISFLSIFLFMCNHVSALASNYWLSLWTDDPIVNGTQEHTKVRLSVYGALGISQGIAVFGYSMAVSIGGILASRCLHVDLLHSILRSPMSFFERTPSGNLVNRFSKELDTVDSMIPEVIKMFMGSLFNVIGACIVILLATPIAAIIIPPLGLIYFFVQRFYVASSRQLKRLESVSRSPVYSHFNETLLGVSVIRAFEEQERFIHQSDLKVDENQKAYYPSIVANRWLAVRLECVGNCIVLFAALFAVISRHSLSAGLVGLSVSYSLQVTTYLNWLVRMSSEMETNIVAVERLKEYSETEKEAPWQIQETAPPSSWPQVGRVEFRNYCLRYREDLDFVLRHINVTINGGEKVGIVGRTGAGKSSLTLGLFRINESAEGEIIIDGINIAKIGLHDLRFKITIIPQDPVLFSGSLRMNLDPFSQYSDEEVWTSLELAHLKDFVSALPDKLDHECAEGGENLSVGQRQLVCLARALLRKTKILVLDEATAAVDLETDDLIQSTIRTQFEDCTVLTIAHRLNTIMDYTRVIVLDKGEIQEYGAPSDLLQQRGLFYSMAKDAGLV", "test": "Inhibition of MRP1 in human 2008/MRP1 cells assessed as potentiation of doxorubicin-induced cytotoxicity by measuring cell survival at 2 uM after 5 days by MTS assay relative to control", "type": "cell-based", "settings": "120 h", "procedure,_shortened": "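2008/MRP1 cells (retroviral human MRP1 transfectant; RPMI 1640, 10% FBS) at 4,000 per well, with 100 nM doxorubicin plus crude, unpurified click products in DMSO: 2 µM in the primary screen, 1 µM in the secondary. Incubated 5 days at 37 °C. MTS/PMS added for 2 h at 37 °C, absorbance read at 490 nm. % survival is relative to wells without DOX or product. Run in triplicate, at least three experiments.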", "units": {"Survival": "%"}, "values": [
      {"smiles": "O=c1cc(-c2ccccc2)oc2cc(OCCOCCOCCn3cc(CN(Cc4ccccc4)Cc4cn(CCOCCOCCOc5ccc6c(=O)cc(-c7ccccc7)oc6c5)nn4)nn3)ccc12", "Survival": 74},
      {"smiles": "O=c1cc(-c2ccccc2)oc2cc(OCCOCCOCCn3cc(-c4cccc(-c5cn(CCOCCOCCOc6ccc7c(=O)cc(-c8ccccc8)oc7c6)nn5)c4)nn3)ccc12", "Survival": 74},
      {"smiles": "Cc1ccc2oc(-c3ccc(OCCOCCOCCn4cc(CN(CCOc5ccc6c(=O)cc(-c7ccccc7)oc6c5)Cc5ccccc5)nn4)cc3)cc(=O)c2c1", "Survival": 53},
      {"smiles": "COc1cccc(COc2c(-c3ccc(OCCOCCn4cc(CN5CCN(Cc6cn(CCOCCOc7ccc(-c8oc9ccccc9c(=O)c8OCc8cccc(OC)c8)cc7)nn6)CC5)nn4)cc3)oc3ccccc3c2=O)c1", "Survival": 85},
      {"smiles": "Cc1ccc2oc(-c3ccc(OCCOCCOCCn4cc(CNc5ccccc5)nn4)cc3)cc(=O)c2c1", "Survival": 86},
      {"smiles": "O=c1[nH]c(-c2ccc(OCCCc3cn(CCOCCOCCOc4ccc(-c5cc(=O)c6ccccc6o5)cc4)nn3)cc2)nc2ccccc12", "Survival": 76},
      {"smiles": "COc1cccc(COc2c(-c3ccc(OCCOCCn4cc(CCCOc5ccc(-c6cc(=O)c7ccc(F)cc7o6)cc5)nn4)cc3)oc3ccccc3c2=O)c1", "Survival": 61},
      {"smiles": "Cc1ccc2oc(-c3ccc(OCCCCc4cn(CCOCCOc5cccc(-c6oc7ccccc7c(=O)c6OCc6ccccc6)c5)nn4)cc3)cc(=O)c2c1", "Survival": 55},
      {"smiles": "C#CCCCCOc1ccc(/C=C/C(=O)c2ccc(F)cc2O)cc1", "Survival": 99},
      {"smiles": "O=c1cc(-c2ccccc2)oc2cc(OCCCCc3cn(CCOCCOCCOc4ccc5c(=O)cc(-c6ccccc6)oc5c4)nn3)ccc12", "Survival": 61},
      {"smiles": "O=c1cc(-c2ccccc2)oc2cc(OCCOCc3cn(CCOCCOc4ccc(-c5cc(=O)c6cc(F)ccc6o5)cc4)nn3)ccc12", "Survival": 54},
      {"smiles": "O=c1cc(-c2ccccc2)oc2cc(OCCOCCOCCn3cc(COCCOc4ccc5c(=O)cc(-c6ccccc6)oc5c4)nn3)ccc12", "Survival": 60},
      {"smiles": "Cc1ccc(C(=O)/C=C/c2ccc(OCCCCc3cn(CCOCCOCCOc4ccc(-c5cc(=O)c6ccccc6o5)cc4)nn3)cc2)c(O)c1", "Survival": 55},
      {"smiles": "C#CCCCCOc1ccc2c(=O)cc(-c3ccccc3)oc2c1", "Survival": 99},
      {"smiles": "C#CCCCCOc1ccc(/C=C/C(=O)c2cc(C)ccc2O)cc1", "Survival": 100},
      {"smiles": "CCc1ccc(O)c(C(=O)/C=C/c2ccc(OCCCCc3cn(CCOCCOCCOc4ccc(-c5cc(=O)c6cc(F)ccc6o5)cc4)nn3)cc2)c1", "Survival": 67},
      {"smiles": "Cc1ccc(O)c(C(=O)/C=C/c2ccc(OCCCCc3cn(CCOc4cccc5c(=O)cc(-c6ccccc6)oc45)nn3)cc2)c1", "Survival": 77},
      {"smiles": "COc1cccc(COc2c(-c3ccc(OCCOCCn4cc(-c5ccc(-c6cn(CCOCCOc7ccc(-c8oc9ccccc9c(=O)c8OCc8cccc(OC)c8)cc7)nn6)cc5)nn4)cc3)oc3ccccc3c2=O)c1", "Survival": 88},
      {"smiles": "O=c1cc(-c2ccccc2)oc2cc(OCCN(Cc3ccccc3)Cc3cn(CCOCCOc4cccc(-c5oc6ccccc6c(=O)c5OCc5ccccc5)c4)nn3)ccc12", "Survival": 73},
      {"smiles": "O=c1c(OCc2ccccc2)c(-c2ccc(OCCOCCn3cc(CNc4ccccc4)nn3)cc2)oc2ccccc12", "Survival": 91},
      {"smiles": "O=c1cc(-c2ccccc2)oc2cc(OCCOCc3cn(CCOCCOc4cccc(-c5oc6ccccc6c(=O)c5OCc5ccccc5)c4)nn3)ccc12", "Survival": 77},
      {"smiles": "O=c1cc(-c2ccc(OCCOCCn3cc(CNc4ccccc4)nn3)cc2)oc2ccccc12", "Survival": 90},
      {"smiles": "O=c1cc(-c2ccccc2)oc2c(OCCn3cc(CNc4ccccc4)nn3)cccc12", "Survival": 85},
      {"smiles": "[N-]=[N+]=NCCOCCOc1cccc(-c2oc3ccccc3c(=O)c2OCc2ccccc2)c1", "Survival": 86},
      {"smiles": "CCc1ccc(O)c(C(=O)/C=C/c2ccc(OCCCCc3cn(CCOCCOc4ccc(-c5oc6ccccc6c(=O)c5OCc5ccccc5)cc4)nn3)cc2)c1", "Survival": 69},
      {"smiles": "COc1cccc(COc2c(-c3ccc(OCCOCCn4cc(CCCCOc5ccc(-c6cc(=O)c7cc(C)ccc7o6)cc5)nn4)cc3)oc3ccccc3c2=O)c1", "Survival": 78},
      {"smiles": "O=c1cc(-c2ccccc2)oc2cc(OCCCc3cn(CCOCCOc4ccc(-c5oc6ccccc6c(=O)c5OCc5ccccc5)cc4)nn3)ccc12", "Survival": 51},
      {"smiles": "O=c1cc(-c2ccccc2)oc2cc(OCCOCc3cn(CCOCCOCCOc4ccc(-c5cc(=O)c6cc(F)ccc6o5)cc4)nn3)ccc12", "Survival": 53},
      {"smiles": "O=c1cc(-c2ccc(OCCCc3cn(CCOCCOCCOc4ccc(-c5cc(=O)c6ccccc6o5)cc4)nn3)cc2)oc2ccccc12", "Survival": 56},
      {"smiles": "Cc1ccc(C(=O)/C=C/c2ccc(OCCCCc3cn(CCOCCOc4ccc5c(=O)cc(-c6ccccc6)oc5c4)nn3)cc2)c(O)c1", "Survival": 62},
      {"smiles": "CN(CCN(C)Cc1cn(CCOCCOCCOc2ccc(-c3oc4ccccc4c(=O)c3OCc3ccccc3)cc2)nn1)Cc1cn(CCOCCOCCOc2ccc(-c3oc4ccccc4c(=O)c3OCc3ccccc3)cc2)nn1", "Survival": 84},
      {"smiles": "CCc1ccc(O)c(C(=O)/C=C/c2ccc(OCCCCc3cn(CCOCCOc4ccc(-c5cc(=O)c6cc(F)ccc6o5)cc4)nn3)cc2)c1", "Survival": 80},
      {"smiles": "Cc1ccc2oc(-c3ccc(OCCOCCOCCN=[N+]=[N-])cc3)cc(=O)c2c1", "Survival": 84},
      {"smiles": "O=Cc1ccc(OCCCCc2cn(CCOCCOc3ccc4c(=O)cc(-c5ccccc5)oc4c3)nn2)cc1", "Survival": 82},
      {"smiles": "Cc1ccc2oc(-c3ccc(OCCCCc4cn(CCOCCOc5ccc(-c6oc7ccccc7c(=O)c6OCc6ccccc6)cc5)nn4)cc3)cc(=O)c2c1", "Survival": 73},
      {"smiles": "O=c1cc(-c2ccccc2)oc2cc(OCCOCCn3cc(COCCOc4ccc5c(=O)cc(-c6ccccc6)oc5c4)nn3)ccc12", "Survival": 60},
      {"smiles": "Cc1ccc2oc(-c3ccc(OCCOCCOCCn4cc(COCCOc5ccc6c(=O)cc(-c7ccccc7)oc6c5)nn4)cc3)cc(=O)c2c1", "Survival": 54},
      {"smiles": "O=c1cc(-c2ccc(OCCOCCOCCn3cc(CN4CCN(Cc5cn(CCOCCOCCOc6ccc(-c7cc(=O)c8ccccc8o7)cc6)nn5)CC4)nn3)cc2)oc2ccccc12", "Survival": 100},
      {"smiles": "O=c1cc(-c2ccc(OCCCc3cn(CCOCCOc4cccc(-c5oc6ccccc6c(=O)c5OCc5ccccc5)c4)nn3)cc2)oc2ccc(F)cc12", "Survival": 79},
      {"smiles": "O=c1c(OCc2ccccc2)c(-c2cccc(OCCOCCn3cc(CN(Cc4cn(CCOCCOc5cccc(-c6oc7ccccc7c(=O)c6OCc6ccccc6)c5)nn4)Cc4cn(CCOCCOc5cccc(-c6oc7ccccc7c(=O)c6OCc6ccccc6)c5)nn4)nn3)c2)oc2ccccc12", "Survival": 91},
      {"smiles": "CCc1ccc(O)c(C(=O)/C=C/c2ccc(OCCCCc3cn(CCOCCOCCOc4ccc5c(=O)cc(-c6ccccc6)oc5c4)nn3)cc2)c1", "Survival": 79},
      {"smiles": "Cc1ccc2oc(-c3ccc(OCCOCCOCCn4cc(CN(C)CCN(C)Cc5cn(CCOCCOCCOc6ccc(-c7cc(=O)c8cc(C)ccc8o7)cc6)nn5)nn4)cc3)cc(=O)c2c1", "Survival": 76},
      {"smiles": "COCOc1cc(OCc2ccccc2)c2c(=O)cc(-c3ccc(OCCCc4cn(CCOCCOCCOc5ccc(-c6cc(=O)c7ccccc7o6)cc5)nn4)cc3)oc2c1", "Survival": 66},
      {"smiles": "COc1cccc(COc2c(-c3ccc(OCCOCCn4cc(CCCOc5ccc(-c6nc7ccccc7c(=O)[nH]6)cc5)nn4)cc3)oc3ccccc3c2=O)c1", "Survival": 67},
      {"smiles": "[N-]=[N+]=NCCOCCOCCOc1ccc(-c2oc3ccccc3c(=O)c2OCc2ccccc2)cc1", "Survival": 74},
      {"smiles": "O=c1[nH]c(-c2ccc(OCCCc3cn(CCOCCOc4ccc(-c5oc6ccccc6c(=O)c5OCc5ccccc5)cc4)nn3)cc2)nc2ccccc12", "Survival": 64},
      {"smiles": "C#CCCCCOc1ccc(-c2oc3ccccc3c(=O)c2OCc2cccc(OC)c2)cc1", "Survival": 71},
      {"smiles": "O=c1cc(-c2ccccc2)oc2cc(OCCn3cc(CN(Cc4cn(CCOc5ccc6occ(-c7ccccc7)c(=O)c6c5)nn4)Cc4cn(CCOc5ccc6occ(-c7ccccc7)c(=O)c6c5)nn4)nn3)ccc12", "Survival": 87},
      {"smiles": "CCc1ccc(O)c(C(=O)/C=C/c2ccc(OCCCCc3cn(CCOCCOc4cccc(-c5oc6ccccc6c(=O)c5OCc5ccccc5)c4)nn3)cc2)c1", "Survival": 85},
      {"smiles": "O=c1c(OCc2ccccc2)c(-c2ccc(OCCOCCOCCn3cc(CN(Cc4ccccc4)Cc4cn(CCOCCOCCOc5ccc(-c6oc7ccccc7c(=O)c6OCc6ccccc6)cc5)nn4)nn3)cc2)oc2ccccc12", "Survival": 87},
      {"smiles": "COCOc1cc(OCc2ccccc2)c2c(=O)cc(-c3ccc(OCCCc4cn(CCOCCOc5ccc(-c6oc7ccccc7c(=O)c6OCc6ccccc6)cc5)nn4)cc3)oc2c1", "Survival": 88},
      {"smiles": "C#CCCCCOc1ccc(/C=C/C(=O)c2ccccc2O)cc1", "Survival": 102},
      {"smiles": "O=c1c(OCc2ccccc2)c(-c2ccc(OCCOCCOCCn3cc(CN(Cc4cn(CCOCCOCCOc5ccc(-c6oc7ccccc7c(=O)c6OCc6ccccc6)cc5)nn4)Cc4cn(CCOCCOCCOc5ccc(-c6oc7ccccc7c(=O)c6OCc6ccccc6)cc5)nn4)nn3)cc2)oc2ccccc12", "Survival": 81},
      {"smiles": "O=c1cc(-c2ccc(OCCOCCn3cc(-c4cccc(-c5cn(CCOCCOc6ccc(-c7cc(=O)c8cc(F)ccc8o7)cc6)nn5)c4)nn3)cc2)oc2ccc(F)cc12", "Survival": 74},
      {"smiles": "O=c1cc(-c2ccccc2)oc2cc(OCCOCCn3cc(CCCOc4ccc(-c5cc(=O)c6cc(F)ccc6o5)cc4)nn3)ccc12", "Survival": 111},
      {"smiles": "O=c1cc(-c2ccccc2)oc2cc(OCCOCc3cn(CCOc4cccc5c(=O)cc(-c6ccccc6)oc45)nn3)ccc12", "Survival": 68},
      {"smiles": "O=c1cc(-c2ccc(OCCOCCOCCn3cc(-c4ccc(-c5cn(CCOCCOCCOc6ccc(-c7cc(=O)c8cc(F)ccc8o7)cc6)nn5)cc4)nn3)cc2)oc2ccc(F)cc12", "Survival": 83},
      {"smiles": "Cc1ccc2oc(-c3ccc(OCCCCc4cn(CCOc5cccc6c(=O)cc(-c7ccccc7)oc56)nn4)cc3)cc(=O)c2c1", "Survival": 75},
      {"smiles": "O=c1cc(-c2ccc(OCCCc3cn(CCOCCOc4ccc(-c5oc6ccccc6c(=O)c5OCc5ccccc5)cc4)nn3)cc2)oc2ccc(F)cc12", "Survival": 97},
      {"smiles": "CN(CCN(C)Cc1cn(CCOCCOCCOc2ccc(-c3cc(=O)c4ccccc4o3)cc2)nn1)Cc1cn(CCOCCOCCOc2ccc(-c3cc(=O)c4ccccc4o3)cc2)nn1", "Survival": 71},
      {"smiles": "COc1cccc(COc2c(-c3ccc(OCCOCCn4cc(CCCOc5ccc6c(=O)cc(-c7ccccc7)oc6c5)nn4)cc3)oc3ccccc3c2=O)c1", "Survival": 78}
    ]}
  ]
}
